Sequences and labels used below:
B1: NELF-E aptamer (parent)
chain: CCCAACGACUGCCGAGCGAGAUUACGCUUGAGCGCCCCACUGAGGAUGCCCACGGGCGAUUGGGGCACGG

The variants in the data set derive from B1. The experiment in a line: HiTS-RAP. Conditions: with NELF-E (Drosophila). A digest of the protocol: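 Aptamer DNA templates carrying a T7 promoter and ter site were sequenced on an Illumina GAIIx flowcell, then transcribed in situ by T7 RNA polymerase and halted by GST-Tus (30 minutes, 37°C). Clusters were imaged after 30-minute room-temperature equilibration with NELF-E-mOrange at 0.064 to 1000 nM in HEPES binding buffer, and only the first binding curve was used. Intensities were normalised to sequencing intensity and averaged per sequence. Kd came from weighted Hill fits, keeping fits with variance below 1,000,000.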
The term Kd denotes the constant that tells how readily two partners part at equilibrium. On to CCCUACGACUGCAGAGCGAGAUUACGCUUGAGCGCCCCACUGAGGAUGCCCACGGGCGAUUGGGGCACGG, for which the Kd was 4.82 nM. Take CCCUACGACUGCCGAGCGAGACUACGCUUGAGCGCCCCACUGAGGAUGCCCACGGGCGAUUGGGGCACGG: the Kd came to 5.97 nM. On to CCCUACGACUGCCGAGCGAGAGUACGCUUGAGCGCCCCACUGAGGAUGCCCACGGGCGAUUGGGGCACGG, for which the Kd is 5.86 nM. Consider CCCUACGACUGCCGAGCGAGAUUACGCUUGAGCGCCCCACUGAGGAUGCCCACGGGCGAUCGGGGCACGG, for which the Kd is 74.2 nM. In the case of CCCUACGACUGCCGAGCGAGAUUACGCUUGAGCGCCCCACUGAGGAUGCCCACGGGCGAUAGGGGCACGG, the Kd was 22.7 nM. Consider CCCUACGACUGCCGAGCGAGAUUACGCUUGAGCGCCCCACUGAGGAUGCCCACGGGCGAUUGAGGCACGG, for which the Kd was 13.6 nM.

For the variant CCCUACGACUGCCGAGCGAGAUUACGCUUGAGCGCCCCACUGAGGAUGCCCACGGGCGAUUGUGGCACGG, the Kd was found to be 11.1 nM. As to CCCUACGACUGCCGAGCGAGAUUACGCUUGAGCGCCUCACUGAGGAUGCCCACGGGCGAUUGGGGCACGG, the dissociation constant (Kd) was 9.84 nM.

With CCCUACGACUGCCGAGCGAGAUUACGCUUGAGCGCCACACUGAGGAUGCCCACGGGCGAUUGGGGCACGG, the Kd amounted to 13 nM. For CCCUACGACUGCCGAGCGAGAUUACGCUUGAGCGCCCCACUGAGGAGGCCCACGGGCGAUUGGGGCACGG, the Kd was 6.26 nM. Next, CCCUACGACUGCCGAGCGAGAUUACGCUUGAGCGCCCCACUGAGGAAGCCCACGGGCGAUUGGGGCACGG: 12.5 nM.

Take CCCUACGACUGCCGAGCGAGAUUACGCUUGUGCGCCCCACUGAGGAUGCCCACGGGCGAUUGGGGCACGG: the Kd was found to be 7.69 nM. CCCUACGACUGCCGAGCGAGAUUACGCUUGGGCGCCCCACUGAGGAUGCCCACGGGCGAUUGGGGCACGG: the Kd amounted to 6.99 nM.

As for CCCUACGACGGCCGAGCGAGAUUACGCUUGAGCGCCCCACUGAGGAUGCCCACGGGCGAUUGGGGCACGG, the Kd is 5.45 nM. In the case of CCCUACGACAGCCGAGCGAGAUUACGCUUGAGCGCCCCACUGAGGAUGCCCACGGGCGAUUGGGGCACGG, the Kd stood at 4.41 nM. Next, CCCUACGACCGCCGAGCGAGAUUACGCUUGAGCGCCCCACUGAGGAUGCCCACGGGCGAUUGGGGCACGG: 6.91 nM. Next, CCCUACGACUGCCGAGCGAGAUUACGCUUGAGCGCCCCACUGAGGAUGCUCACGGGCGAUUGGGGCACGG: 12.7 nM. Regarding CCCUACGACUGCCGAGCGAGAUUACACUUGAGCGCCCCACUGAGGAUGCCCACGGGCGAUUGGGGCACGG, the Kd is 4.14 nM. Next, CCCUACGACUGCCGAGCGAGAUUACUCUUGAGCGCCCCACUGAGGAUGCCCACGGGCGAUUGGGGCACGG: 4.31 nM; CCCUACGACUGCCGAGCGAGAUUACGCUUGAACGCCCCACUGAGGAUGCCCACGGGCGAUUGGGGCACGG: 5.67 nM. For CCCUACGACUGCCGAGCGAGAUUACGCUUGAGCGCCCCACUGAGGAUGCCCACGGGCGAUUGGGGCGCGG, the Kd turned out to be 5.89 nM. Regarding CCCUACGACUGCCGAGCGAGAUUACGCUCGAGCGCCCCACUGAGGAUGCCCACGGGCGAUUGGGGCACGG, the Kd stood at 5.56 nM.

For the variant CCCUACGACUGCCGAGCGAGAUUACGCUAGAGCGCCCCACUGAGGAUGCCCACGGGCGAUUGGGGCACGG, the Kd came out at 4.29 nM. On to CCCUACGACUGCCGAGCGAGAUUACGCUGGAGCGCCCCACUGAGGAUGCCCACGGGCGAUUGGGGCACGG, for which the Kd came to 5.91 nM. Regarding CCCUACGACUGCCGAGCGAGAUUACGCUUAAGCGCCCCACUGAGGAUGCCCACGGGCGAUUGGGGCACGG, the Kd was 3.77 nM. Turning to CCCUACGACUGCCGAGCGAGAUUACGCUUGAGCGCCCCACUGAGGAUGCCCACGGGCGGUUGGGGCACGG, the Kd was 70.4 nM. Turning to CCCUACGACUGGCGAGCGAGAUUACGCUUGAGCGCCCCACUGAGGAUGCCCACGGGCGAUUGGGGCACGG, the Kd came to 5.79 nM. For CCCUACGACUGUCGAGCGAGAUUACGCUUGAGCGCCCCACUGAGGAUGCCCACGGGCGAUUGGGGCACGG, the Kd was 5.44 nM. Turning to CCCUACGACUGCCGAGCGAGAUUACGCUUGAGCGCCCCACUGAGGAUGCCUACGGGCGAUUGGGGCACGG, the Kd amounted to 7.05 nM. Turning to CCCUACGACUGCCGAGCGAGAUUACGCUUGAGCGCCCCACGGAGGAUGCCCACGGGCGAUUGGGGCACGG, the Kd was 6.46 nM. As to CCCUACGACUGCCGAGCGAGAUUACGCUUGAGCGCCCCACAGAGGAUGCCCACGGGCGAUUGGGGCACGG, the Kd came out at 86.3 nM. With CCCUACGACUGCCGAGCGAGAUUACGCUUGAGCGCCCCACCGAGGAUGCCCACGGGCGAUUGGGGCACGG, the Kd turned out to be 66 nM. In the case of CCCUACGACUGCCGAGCGAGAUUACGCAUGAGCGCCCCACUGAGGAUGCCCACGGGCGAUUGGGGCACGG, the Kd is 5.47 nM. CCCUACGACUGCCGAGCGAGAUUACGCCUGAGCGCCCCACUGAGGAUGCCCACGGGCGAUUGGGGCACGG: the equilibrium dissociation constant (Kd) stood at 7.47 nM. Turning to CCCUACGACUGCCGAGCGAGAUUACGCUUGAGCGCCCCACUGAGGAUGCCCACGGGCGAUUGGGACACGG, the Kd was 5.54 nM. Regarding CCCUACGACUGCCGAGCGAGAUUACGCUUGAGCGCCCCACUGAGGAUGCCCACGGGCGAUUGGGUCACGG, the Kd stood at 6.16 nM. Regarding CCCUACGACUGCCGAGCGAGAUUACGCUUGAGCGCCCCACUGAGGAUGCCCACGGACGAUUGGGGCACGG, the Kd was 10.8 nM.

Regarding CCCUACGAGUGCCGAGCGAGAUUACGCUUGAGCGCCCCACUGAGGAUGCCCACGGGCGAUUGGGGCACGG, the Kd was determined as 5.93 nM. On to CCCUACGAUUGCCGAGCGAGAUUACGCUUGAGCGCCCCACUGAGGAUGCCCACGGGCGAUUGGGGCACGG, for which the Kd stood at 5.8 nM.

The record behind these values is the RNAGym collection of RNA variant scans (doi:10.1038/nmeth.2970).
